{"data": "Measured values from different studies", "target": "SRSF protein kinase 1 (SRPK1, Homo sapiens, UniProt Q96SB4)", "note": "Lines come from different studies, so protocols differ."}
{"SMILES": "O=C(NCc1ncc(C(F)(F)F)cc1Cl)c1ccc2c(c1)C1(CCS(=O)(=O)CC1)[C@H](C1CC1)N2S(=O)(=O)c1ccc(F)cc1", "effect on": "cell-free assay", "technique": "competition with immobilised ligand", "tested at": "1 µM", "endpoint": "remaining binding", "value": "72%"}
{"SMILES": "CC(C)(C)c1nc2c(s1)c1nc(N)ncc1c1ccc(NS(=O)(=O)c3c(F)cccc3F)c(F)c12", "effect on": "enzyme activity", "mode": "inhibitor", "technique": "radiometric", "tested at": "1 µM", "endpoint": "remaining activity", "value": "99%"}
{"SMILES": "CCN(CC)c1ccc(C2=NNC(=O)CC2C)cc1[N+](=O)[O-] (stereo not drawn)", "effect on": "enzyme activity", "mode": "inhibitor", "tested at": "10 µM", "endpoint": "remaining activity", "value": "94%"}
{"SMILES": "COc1cc2ncnc(Nc3ccc(Oc4ccccc4)c(C)c3C)c2cc1OC", "effect on": "enzyme activity", "mode": "inhibitor", "tested at": "1 µM", "endpoint": "inhibition", "value": "1%"}
{"SMILES": "Cc1sc(C(=O)NC2COC2)cc1-n1cc(NC(=O)Nc2c(F)cccc2Cl)cn1", "effect on": "enzyme activity", "mode": "inhibitor", "tested at": "10 µM", "endpoint": "remaining activity", "value": "96.9%"}
{"SMILES": "CS(=O)(=O)N1CCCC(NC(=O)[C@H](CCC2CCCCC2)NC(=O)c2ccc(CNC(=O)c3cnc4ccccn34)cc2)C1 (stereo partly drawn)", "effect on": "cell-free assay", "technique": "competition with immobilised ligand", "tested at": "0.1 µM", "endpoint": "remaining binding", "value": "74%"}
{"SMILES": "CC/C(=N\\NC(=O)NCc1cccc(O)c1)c1ccc(O)c(C)c1O", "effect on": "enzyme activity", "mode": "inhibitor", "tested at": "0.1 µM", "endpoint": "inhibition", "value": "-11.7%"}
{"SMILES": "N#CCCc1ccc2c(c1)-c1[nH]c3ccc([N+](=O)[O-])cc3c1CC(=O)N2", "effect on": "cell-free assay", "tested at": "0.5 µM", "endpoint": "remaining signal", "value": "107%"}
{"SMILES": "C=CC(=O)Nc1cc(Nc2nccc(Nc3cc(Cl)c(F)cc3C(C)(C)O)n2)c(OC)cc1N1CC[C@@H](N(C)C)C1", "effect on": "enzyme activity", "mode": "inhibitor", "tested at": "1 µM", "endpoint": "inhibition", "value": "2%"}
{"SMILES": "Cc1ccc(Nc2nccc(N(C)c3ccc4c(C)n(C)nc4c3)n2)cc1S(N)(=O)=O", "effect on": "enzyme activity", "mode": "inhibitor", "tested at": "10 µM", "endpoint": "inhibition", "value": "-3%"}
{"SMILES": "CC(C)c1ccc(NC(=O)c2cccs2)c(-c2nc3ccccc3[nH]c2=O)c1", "effect on": "enzyme activity", "mode": "inhibitor", "tested at": "1 µM", "endpoint": "activity vs control", "value": "100%"}
{"SMILES": "CCCCN(CCCC)C(=O)CN1C[C@H](c2cc(OC)c3c(c2)OCO3)[C@@H](C(=O)O)[C@@H]1CC(C)(C)CCC", "effect on": "cell-free assay", "technique": "competition with immobilised ligand", "tested at": "1 µM", "endpoint": "remaining binding", "value": "100%"}
{"SMILES": "Cc1ccc(NC(=O)c2ccc(C)c(C(F)(F)F)c2)cc1C#Cc1nn(C2CCC(O)CC2)c2ncnc(N)c12 (stereo not drawn)", "effect on": "cell-free assay", "tested at": "10 µM", "endpoint": "remaining signal", "value": "106%"}
{"SMILES": "CN(C)c1ncnc(-c2ccc3nc(Nc4cc(CN5CCN(C(=O)CC(F)(F)F)CC5)ccn4)[nH]c3c2)c1Cl", "effect on": "cell-free assay", "technique": "competition with immobilised ligand", "tested at": "1 µM", "endpoint": "remaining binding", "value": "47%"}
{"SMILES": "COc1ccc(COc2ccc(Cc3cnc(N)nc3N)cc2OC)cc1", "effect on": "cell-free assay", "tested at": "0.5 µM", "endpoint": "remaining signal", "value": "90.4%"}
{"SMILES": "COc1cc(Cl)c(C(=O)N[C@@H](CN[C@H]2CC[C@@H](N)CC2)Cc2ccc(C#N)cc2)cc1-c1ccc(CN[C@H](C)c2ccc(C)cc2)o1", "effect on": "enzyme activity", "mode": "inhibitor", "tested at": "1 µM", "endpoint": "remaining activity", "value": "99%"}
{"SMILES": "Cn1c(=O)n(-c2ccc(C(C)(C)C#N)cc2)c2c3cc(-c4cnc5ccccc5c4)ccc3ncc21", "effect on": "enzyme activity", "mode": "inhibitor", "tested at": "10 µM", "endpoint": "remaining activity", "value": "106%"}
{"SMILES": "CNC(=O)c1cc(Oc2ccc(NC(=O)Nc3ccc(Cl)c(C(F)(F)F)c3)cc2)ccn1", "effect on": "enzyme activity", "mode": "inhibitor", "tested at": "10 µM", "endpoint": "inhibition", "value": "6%"}
{"SMILES": "CC(C)(C)C(=O)c1sc(NC2CCCCC2)nc1N", "effect on": "enzyme activity", "mode": "inhibitor", "tested at": "10 µM", "endpoint": "remaining activity", "value": "92%"}
{"SMILES": "CCCCNc1ncc2c(-c3ccc(F)cc3)nn(C[C@H]3CC[C@H](N)CC3)c2n1", "effect on": "target engagement in cells", "mode": "inhibitor", "technique": "chemoproteomics", "tested at": "20 mM", "endpoint": "inhibition", "value": "-21.7%"}
{"SMILES": "Cc1cc(-n2nc(Cc3cc(F)cc(C(F)(F)F)c3)nc2C)ccc1C(N)=O", "effect on": "cell-free assay", "technique": "competition with immobilised ligand", "tested at": "1 µM", "endpoint": "remaining binding", "value": "81%"}
{"SMILES": "FC(F)(F)Oc1cccc(-c2cnc3ccc(-c4ccncc4)nn23)c1", "effect on": "enzyme activity", "mode": "inhibitor", "technique": "radiometric", "tested at": "5 µM", "endpoint": "activity vs control", "value": "96%"}
{"SMILES": "Cc1cnc(NC2CCOCC2)nc1-n1cnc(C(=O)NC(CN)c2cc(F)cc(Cl)c2)c1 (stereo not drawn)", "effect on": "enzyme activity", "mode": "inhibitor", "technique": "radiometric", "tested at": "1 µM", "endpoint": "remaining activity", "value": "96%"}
{"SMILES": "COc1cc(Nc2cnc(C#N)c(O[C@H](C)CN(C)C)n2)ncc1-c1cnn(C)c1", "effect on": "enzyme activity", "mode": "inhibitor", "technique": "radiometric", "tested at": "1 µM", "endpoint": "remaining activity", "value": "89%"}
{"SMILES": "O=C(NS(=O)(=O)c1ccc(NCC2CCOCC2)c([N+](=O)[O-])c1)c1ccc(N2CCN(Cc3ccc(C(F)(F)F)cc3-c3ccc(Cl)cc3)CC2)cc1Oc1cnc2[nH]ccc2c1", "effect on": "cell-free assay", "technique": "competition with immobilised ligand", "tested at": "1 µM", "endpoint": "remaining binding", "value": "100%"}
{"SMILES": "Nc1nc(Nc2ccc(S(N)(=O)=O)cc2)nn1C(=O)c1c(F)cccc1F", "effect on": "cell-free assay", "tested at": "0.5 µM", "endpoint": "remaining signal", "value": "86.4%"}
{"SMILES": "CN1CC(Oc2cnc(C#N)cc2-c2ccn3nc(NC(=O)C4CC4)cc3c2)C1", "effect on": "enzyme activity", "mode": "inhibitor", "tested at": "1 µM", "endpoint": "inhibition", "value": "-2%"}
{"SMILES": "CCCS(=O)(=O)Nc1ccc(F)c(C(=O)c2c[nH]c3ncc(-c4ccc(Cl)cc4)cc23)c1F", "effect on": "enzyme activity", "mode": "inhibitor", "tested at": "1 µM", "endpoint": "inhibition", "value": "< 10%"}
{"SMILES": "CCN(CC)CCNC(=O)c1c(C)[nH]c(/C=C2\\C(=O)Nc3ccc(F)cc32)c1C", "effect on": "enzyme activity", "mode": "inhibitor", "tested at": "0.3 µM", "endpoint": "inhibition", "value": "-17%"}
{"SMILES": "N#CC1(c2ccccn2)CCN(Cc2cc(C(=O)N3CCCC3)c(=O)n3ccccc23)CC1", "effect on": "cell-free assay", "technique": "competition with immobilised ligand", "tested at": "1 µM", "endpoint": "remaining binding", "value": "85%"}
{"SMILES": "FC(F)c1nc2ccccc2n1-c1nc(N2CCOCC2)nc(N2CCOCC2)n1", "effect on": "enzyme activity", "mode": "inhibitor", "tested at": "10 µM", "endpoint": "remaining activity", "value": "92%"}
{"SMILES": "O=C(N1CCS(=O)(=O)CC1)N1C[C@H](c2ccc(OC(F)(F)F)cc2)C[C@H](c2nc(C3CC3)no2)C1", "effect on": "cell-free assay", "technique": "competition with immobilised ligand", "tested at": "1 µM", "endpoint": "remaining binding", "value": "100%"}
{"SMILES": "CC(C1CC1)n1cnc2c(NCc3cccc(C(F)(F)F)c3)nc(NCCN(C)C)nc21 (stereo not drawn)", "effect on": "enzyme activity", "mode": "inhibitor", "tested at": "5 µM", "endpoint": "inhibition", "value": "> 50%"}
